Results reported in ChEMBL document CHEMBL3739271, “Synthesis and evaluation of a series of resveratrol analogues as potent anti-cancer agents that target tubulin” (2015).

Tests used:
Type in all cases: functional
U-251 = assay: Cytotoxicity against human U251 cells by SRB assay
Outline: (§1)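 NCI 60 human tumor cell line panel, sulforhodamine B (SRB) protein-stain read-out. Compounds were first screened at a single dose of 10^-5 M, and selected compounds were then tested in a five-dose format. GI50 is the drug concentration giving a 50% reduction in net protein increase relative to control cells.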

MCF7 = assay: Cytotoxicity against human MCF7 cells by SRB assay; outline: as §1
[1] = Cytotoxicity against human HCT116 cells by SRB assay; settings: HCT-116; outline: as §1
[2] = Cytotoxicity against human SNB75 cells by SRB assay; settings: SNB-75; outline: as §1
[3] = Cytotoxicity against human SF539 cells by SRB assay; settings: SF-539; outline: as §1
[4] = Cytotoxicity against human RPMI8226 cells by SRB assay; settings: RPMI-8226; outline: as §1
[5] = Cytotoxicity against human UACC62 cells by SRB assay; settings: UACC-62; outline: as §1
SK-MEL-5 = assay: Cytotoxicity against human SK-MEL-5 cells by SRB assay; outline: as §1
[6] = Cytotoxicity against human SW620 cells by SRB assay; settings: SW-620; outline: as §1
SK-MEL-28 = assay: Cytotoxicity against human SK-MEL-28 cells by SRB assay; outline: as §1
K562 = assay: Cytotoxicity against human K562 cells by SRB assay; outline: as §1
[7] = Cytotoxicity against human SF268 cells by SRB assay; settings: SF-268; outline: as §1
[8] = Cytotoxicity against human LOXIMVI cells by SRB assay; settings: LOX IMVI
Outline: (§2)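 NCI 60-cell-line panel using sulforhodamine B protein stain. Initial single-dose screen at 10^-5 M, then five-dose testing. GI50 is the drug concentration giving a 50% reduction in net protein increase relative to control cells.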

KM12 = assay: Cytotoxicity against human KM12 cells by SRB assay; outline: as §1
[9] = Cytotoxicity against human Hs578T cells by SRB assay; settings: Hs-578T; outline: as §1
[10] = Cytotoxicity against human HOP62 cells by SRB assay; settings: HOP-62; outline: as §1
HT-29 = assay: Cytotoxicity against human HT-29 cells by SRB assay; outline: as §1
[11] = Cytotoxicity against human COLO205 cells by SRB assay; settings: COLO 205; outline: as §1
A549 = assay: Cytotoxicity against human A549 cells by SRB assay; outline: as §1
MDA-MB-435 = assay: Cytotoxicity against human MDA-MB-435 cells by SRB assay; outline: as §1
NCI/ADR-RES = assay: Cytotoxicity against human NCI/ADR-RES cells by SRB assay; outline: as §1
[12] = Cytotoxicity against human OVCAR4 cells by SRB assay; settings: OVCAR-4; outline: as §1
[13] = Cytotoxicity against human HCT15 cells by SRB assay; settings: HCT-15; outline: as §1
NCI-H522 = assay: Cytotoxicity against human NCI-H522 cells by SRB assay; outline: as §1
[14] = Cytotoxicity against human UO31 cells by SRB assay; settings: UO-31; outline: as §1
[15] = Cytotoxicity against human HCC2998 cells by SRB assay; settings: HCC 2998; outline: as §1
MDA-MB-231 = assay: Cytotoxicity against human MDA-MB-231 cells by SRB assay; outline: as §1
[16] = Cytotoxicity against human IGROV1 cells by SRB assay; settings: IGROV-1; outline: as §2
CAKI-1 = assay: Cytotoxicity against human CAKI-1 cells by SRB assay; outline: as §1
SR = assay: Cytotoxicity against human SR cells by SRB assay; outline: as §1
[17] = Cytotoxicity against human SKOV3 cells by SRB assay; settings: SK-OV-3; outline: as §1
CCRF-CEM = assay: Cytotoxicity against human CCRF-CEM cells by SRB assay; outline: as §1
SK-MEL-2 = assay: Cytotoxicity against human SK-MEL-2 cells by SRB assay; outline: as §1
[18] = Cytotoxicity against human HL-60(TB) cells by SRB assay; outline: as §2
A498 = assay: Cytotoxicity against human A498 cells by SRB assay; outline: as §1
[19] = Cytotoxicity against human MOLT4 cells by SRB assay; settings: MOLT-4; outline: as §1
[20] = Cytotoxicity against human SNB19 cells by SRB assay; settings: SNB-19; outline: as §1
ACHN = assay: Cytotoxicity against human ACHN cells by SRB assay; outline: as §1
MDA-MB-468 = assay: Cytotoxicity against human MDA-MB-468 cells by SRB assay; outline: as §1
M14 = assay: Cytotoxicity against human M14 cells by SRB assay; outline: as §1
[21] = Cytotoxicity against human OVCAR3 cells by SRB assay; settings: OVCAR-3; outline: as §1
NCI-H23 = assay: Cytotoxicity against human NCI-H23 cells by SRB assay; outline: as §1
786-0 = assay: Cytotoxicity against human 786-0 cells by SRB assay; outline: as §1
[22] = Cytotoxicity against human SF295 cells by SRB assay; settings: SF-295; outline: as §1
[23] = Cytotoxicity against human HOP92 cells by SRB assay; settings: HOP-92; outline: as §1

Compound `COc1ccc(/C=C(\C#N)c2cc(OC)cc(OC)c2)cc1` has a GI50 (U-251) of 343 nM, a GI50 (MCF7) of 310 nM and a GI50 [1] of 330 nM. The GI50 [2] was 290 nM, the GI50 [3] was 220 nM and the GI50 [4] was 330 nM. For the same compound, the GI50 [5] was 400 nM, the GI50 (SK-MEL-5) was 270 nM and the GI50 [6] was 420 nM. It also gave a GI50 (SK-MEL-28) of 0.49 µM, a GI50 (K562) of 310 nM and a GI50 [7] of 0.84 µM. The GI50 [8] was 580 nM, the GI50 (KM12) was 380 nM and the GI50 [9] was 310 nM. It also gave a GI50 [10] of 510 nM, a GI50 (HT-29) of 280 nM and a GI50 [11] of 270 nM. The GI50 (A549) was 0.38 µM, the GI50 (MDA-MB-435) was 170 nM and the GI50 (NCI/ADR-RES) was 270 nM. It also gave a GI50 [12] of 0.73 µM, a GI50 [13] of 330 nM and a GI50 (NCI-H522) of 90 nM. The GI50 [14] was 490 nM, the GI50 [15] was 0.34 µM and the GI50 (MDA-MB-231) was 430 nM. The GI50 [16] was 0.53 µM, the GI50 (CAKI-1) was 540 nM and the GI50 (SR) was 290 nM. The GI50 [17] was 0.37 µM, the GI50 (CCRF-CEM) was 320 nM and the GI50 (SK-MEL-2) was 880 nM. It also gave a GI50 [18] of 280 nM, a GI50 (A498) of 250 nM and a GI50 [19] of 0.43 µM. It also gave a GI50 [20] of 0.98 µM, a GI50 (ACHN) of 0.53 µM and a GI50 (MDA-MB-468) of 290 nM. It also gave a GI50 (M14) of 280 nM, a GI50 [21] of 300 nM and a GI50 (NCI-H23) of 0.53 µM. For the same compound, the GI50 (786-0) was 0.42 µM and the GI50 [22] was 220 nM.
Work on `COc1ccc(/C=C/c2cc(OC)cc(OC)c2/C=C(\C#N)c2ccccc2OC)cc1` yielded a GI50 (U-251) of 2770 nM, a GI50 (MCF7) of 720 nM and a GI50 [1] of 1290 nM. The GI50 [2] was 2280 nM, the GI50 [3] was 1550 nM and the GI50 [4] was 2850 nM. It also gave a GI50 (SK-MEL-5) of 2440 nM, a GI50 [6] of 710 nM and a GI50 (SK-MEL-28) of 4.22 µM. The GI50 (K562) was 430 nM, the GI50 [7] was 4.18 µM and the GI50 (KM12) was 640 nM. It also gave a GI50 [9] of 1340 nM, a GI50 [10] of 2790 nM and a GI50 (HT-29) of 480 nM. The GI50 [11] was 2280 nM, the GI50 (A549) was 3.56 µM and the GI50 (MDA-MB-435) was 280 nM. The GI50 (NCI/ADR-RES) was 710 nM, the GI50 [12] was 3.59 µM and the GI50 [13] was 760 nM. It also gave a GI50 (NCI-H522) of 250 nM, a GI50 [14] of 3440 nM and a GI50 [15] of 5.47 µM. It also gave a GI50 (MDA-MB-231) of 2830 nM, a GI50 [16] of 5.28 µM and a GI50 (CAKI-1) of 2200 nM. The GI50 (SR) was 280 nM, the GI50 [17] was 4.73 µM and the GI50 (CCRF-CEM) was 2240 nM. For the same compound, the GI50 (SK-MEL-2) was 2130 nM, the GI50 [18] was 580 nM and the GI50 (A498) was 1370 nM. For the same compound, the GI50 [19] was 3.3 µM, the GI50 [20] was 8.77 µM and the GI50 (ACHN) was 4.25 µM. For the same compound, the GI50 (MDA-MB-468) was 1700 nM, the GI50 (M14) was 1140 nM and the GI50 [21] was 1380 nM. It also gave a GI50 (786-0) of 3.25 µM and a GI50 [22] of 2510 nM.
In the case of `COc1cc(/C=C(\C#N)c2cc(OC)c(OC)c(OC)c2)cc(OC)c1`, the GI50 (U-251) is reported as 7820 nM, the GI50 (MCF7) is reported as 4350 nM and the GI50 [1] is reported as 6050 nM. It also gave a GI50 [2] of 2670 nM, a GI50 [3] of 6600 nM and a GI50 [4] of 6640 nM. For the same compound, the GI50 [5] was 2420 nM, the GI50 (SK-MEL-5) was 4700 nM and the GI50 [6] was 5170 nM. The GI50 (SK-MEL-28) was 14 µM, the GI50 (K562) was 3140 nM and the GI50 [7] was 25.3 µM. It also gave a GI50 [8] of 5310 nM, a GI50 (KM12) of 4970 nM and a GI50 [9] of 16700 nM. It also gave a GI50 [10] of 7630 nM, a GI50 (HT-29) of 4240 nM and a GI50 [11] of 5160 nM. It also gave a GI50 (A549) of 6.35 µM, a GI50 (MDA-MB-435) of 1630 nM and a GI50 (NCI/ADR-RES) of 3250 nM. It also gave a GI50 [12] of 7.48 µM, a GI50 [13] of 4470 nM and a GI50 (NCI-H522) of 20500 nM. It also gave a GI50 [14] of 1920 nM, a GI50 [15] of 97 µM and a GI50 (MDA-MB-231) of 4830 nM. The GI50 [23] was 3.57 µM, the GI50 [16] was 14.6 µM and the GI50 (CAKI-1) was 6190 nM. The GI50 (SR) was 4140 nM, the GI50 [17] was 14.4 µM and the GI50 (CCRF-CEM) was 51200 nM. The GI50 (SK-MEL-2) was 5440 nM, the GI50 [18] was 68600 nM and the GI50 (A498) was 1290 nM. It also gave a GI50 [19] of 28.2 µM, a GI50 [20] of 5.46 µM and a GI50 (ACHN) of 9.78 µM. For the same compound, the GI50 (MDA-MB-468) was 3440 nM, the GI50 (M14) was 4450 nM and the GI50 [21] was 6690 nM. The GI50 (NCI-H23) was 43 µM, the GI50 (786-0) was 13 µM and the GI50 [22] was 5330 nM.
